PolyA inh: blocks polyadenylation in yeast reporter cells. 300,000 compounds, 0.02% hits. S. cerevisiae SKY197-pL101 polyadenylation reporter, beta-gal luminescence; efflux-impaired pdr1/pdr3 knockout yeast; score 100 = 6 SD above DMSO. activity score, % at 12 µM;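 active = lowest replicate activity score at least 50, where 100 means six control SD above control mean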;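 also: yeast exposed to compound for 9 h at 30 °C; higher score means more reporter readthrough which indicates perturbed polyadenylation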
ALR H2O2 inh: human ALR oxidase inhibition via reduced H2O2. P55789. purified ALR, DTT oxidation, H2O2 HRP-luminol luminescence. inhibition, % (concentration not given with the values). 290,000 compounds, 3.8% hits. AID 485317;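 active = mean replicate inhibition above about 79%, with every replicate also reaching it, limit read from the data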
DSG3 Ab inh: inhibitors of pemphigus antibody binding to human desmoglein-3 | DSG3-coupled beads, scFv-anti-DSG3-GFP binding, flow cytometry; active compounds read low | binding (percent of control), % at 10 µM | 310,000 compounds, 0.48% hits;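 active = binding more than 3 SD below its plate's average and above zero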;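 also: hits lower antibody fragment binding to DSG3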
NALP1 yeast inh: inhibitors of NALP1 inflammasome in yeast | S. cerevisiae NALP1/ASC/caspase-1 growth, X-gal OD620, 72 h | inhibition, % at 10 µM | 280,000 compounds, 0.61% hits | AID 2071; in the data active = inhibition mostly above about 24%, no sharp cut-off; inactive = mostly below about 32%
NLRP3 yeast inh: inhibitors of NALP3 inflammasome in yeast. 330,000 compounds, 0.39% hits. inhibition, % at 10 µM. Yeast reconstituted NLRP3/ASC/caspase-1, beta-gal luminescence, 24 h;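 active = inhibition of 50% or more; inactive = inhibition below 50%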;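 also: plate controls were induced DMSO wells for no effect and uninduced yeast grown without galactose for full effect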
Arrestin-AP2 inh: blocks beta-arrestin peptide binding to AP2 adaptin; FITC-arrestin peptide / GST-AP2 beads, flow cytometry; AP2 beta2 appendage carries R879A mutation; 340,000 compounds, 0.31% hits; inhibition, % at 10 µM;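 active = inhibition above a set limit, near 3 SD of compounds lacking own fluorescence, cut at about 54% in these data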;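 also: plate controls were DMSO wells for no effect and 5 µM unlabelled arrestin peptide for full effect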
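Measured by: flow cytometry, FL1 (488/535 nm); Material: AP2 appendage R879A on GSH beads; Evaluation: percent response; Timing: pre-incubation 12 min, peptide binding 1 h, room temperature; Also added: 50 nM FITC-arrestin peptide; Medium: PBS with 0.05% Tween 20 and 0.1% BSA.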
Starred values were filed as active, the others as inactive; u = inconclusive; x = no result shown. Most compounds without a hit are left out; they make up all but 4.6% or so of the library.

SMILES	PolyA inh	ALR H2O2 inh	DSG3 Ab inh	NALP1 yeast inh	NLRP3 yeast inh	Arrestin-AP2 inh
COc1cc(CC(=O)OCC(=O)NCc2ccco2)cc(OC)c1OC	x	-7	107	x	8	0
Cc1cc(C)c2c(=O)n3c(nc2c1)C(CC(C)C)NC(=O)c1cccnc1-3 (configuration not stated)	x	x	108	x	x	x
CCc1ccc(/C=C2\SC(=S)N(CCCC(=O)Nc3cc(C)on3)C2=O)cc1	x	x	100	x	x	x
Cc1ccc(-c2nc(CS(=O)(=O)CC(=O)NCc3cccc(F)c3)c(C)o2)cc1	1	-3	97	21	5	9
O=C(C1=C(O)C(=O)N(c2ccccc2)C1c1ccc([N+](=O)[O-])cc1)c1cccs1 (configuration not stated)	-22	89*	93	-13	5	15
COc1ccc2c(c1)cc(C(=O)O)n2C	15	-2	95	-1	17	17
COc1ccc(CC(=O)Nc2cc(S(=O)(=O)Nc3ccc(OC)cc3)ccc2OC)cc1	x	3	108	x	12	-1
O=C(CSc1nnc(CNC(=O)c2cccs2)o1)Nc1ccccc1C(F)(F)F	3	-3	108	-12	3	-2
COc1ccc(N2CCN(CC(O)COc3ccc(F)cc3)CC2)cc1 (configuration not stated)	0	99*	99	27	-5	-8
Cc1ccc(N(CC(=O)NC(C)(C)C)C(=O)CNC(=O)c2cccs2)c(C)c1	17	-1	81*	12	3	37
Cc1ccn2c(=O)nc(SCC(=O)c3ccc(Cl)cc3)nc2c1	16	93*	98	x	25	-3
CCC(=O)N1CCN(c2ccc(NC(=O)c3ccc(N4CCOCC4)c([N+](=O)[O-])c3)cc2)CC1	-9	-11	98	38*	25	-1
CCc1ccc(NC(=O)NCc2ccc3c(c2)OCO3)cc1	11	-18	105	19	16	-4
Cc1cc(C(=O)CSc2cccc[n+]2[O-])c(C)n1-c1ccccc1	11	-15	107	4	16	2
Cc1oc(-c2ccc(Cl)cc2)nc1CS(=O)CC(=O)NCCN1CCCC1 (configuration not stated)	-19	99*	103	-14	-1	-3
CCOc1cc(/C=N/n2cnnc2)ccc1O	-4	99*	97	16	-5	4
Cc1[nH]nc(-c2ccc(O)cc2O)c1-c1nc2ccccc2s1	13	87*	98	-12	12	1
COc1cc2c(cc1NC(=S)NC(=O)/C=C/c1ccc(OC)c(OC)c1)oc1ccccc12	x	x	68*	34	x	10
O=C(c1ccc(Cl)cc1)N1CCCC(C(=O)N2CCN(c3ccccc3)CC2)C1 (configuration not stated)	15	57	107	44*	3	3
O=C(O)c1ccccc1Nc1ccc([N+](=O)[O-])c2nonc12	-7	-59	89	-23	19	2
O=C(CNc1ccc(C(F)(F)F)cc1)Nc1cccc(S(=O)(=O)N2CCCCC2)c1	x	x	100	x	x	x
CCN1C(=O)/C(=C/C=C2/CCCN2C)OC1=S	2	98*	89	13	27	6
CC1Cc2nc(SCC(=O)Nc3ccc4c(c3)OCCO4)n(C)c(=O)c2S1 (configuration not stated)	0	94*	119	22	-9	4
OCCNc1nc(Nc2cccc(O)c2)nc2ccccc12	30	95*	104	x	-7	7
CCOC(=O)C1CCN(S(=O)(=O)c2cccc(-c3csc(C)n3)c2)CC1	3	99*	115	-6	9	2
SMILES	PolyA inh	ALR H2O2 inh	DSG3 Ab inh	NALP1 yeast inh	NLRP3 yeast inh	Arrestin-AP2 inh
Cc1ccc(C2(C(F)(F)F)N=C3Sc4cc(C)ccc4N3C(=O)N2)cc1 (configuration not stated)	u	-1	x	36*	15	x
CC1OC(OC2C(OC3C(O[C@H]4CC[C@]5(C)C6C=C[C@]78OC[C@@]9(CC[C@@H](C)[C@H](C)C97)[C@H](O)C[C@@]8(C)[C@]6(C)CC[C@H]5C4(C)C)OC(C)C(O)C3O)OC(CO)C(O)C2O)C(O)C(O)C1O (some centres not stated)	-20	x	x	7	x	x
CN1CCc2c(sc3c2C(=O)NC(c2ccc(-c4ccc(Cl)cc4)o2)N3)C1 (configuration not stated)	20	91*	100	6	21	-2
O=C(COC(=O)c1ccc([N+](=O)[O-])s1)NCc1ccccc1	3	-16	96	30	4	2
CC1=C(C(=O)N2CCOCC2)CC(CC(=O)NC2CCCCC2)C(=O)N1Cc1ccccc1 (configuration not stated)	x	x	111	x	x	x
COC(=O)c1sccc1NC(=O)c1ccc(C)o1	-9	-2	105	4	45	-9
COc1ccc(N=C2C(=O)N3CCCc4cccc2c43)cc1	-16	99*	x	27	7	-3
CC(C)(C)c1nnc2sc(SCC(=O)c3ccccc3)nn2c1=O	-19	98*	108	4	-12	1
C[C@H]1CN([C@@H](C)CO)C(=O)c2cc(Br)cnc2O[C@H]1CN(C)C(=O)C1CC1	x	x	110	x	x	x
Cc1ncc(N=Nc2ccc(F)cc2)c(-c2ccc(Cl)cc2)n1	3	-14	105	35	17	23
COc1ccc(CN(C)C(=O)[C@H](Cc2ccccc2)NC(=O)c2ccco2)c(OC)c1	x	1	102	x	6	-3
CCn1c(N)[n+](CC(=O)Nc2ccc(SC(F)F)cc2)c2ccccc21	11	89*	93	x	18	2
Clc1cccc(CSc2ccc(-c3ccco3)nn2)c1	-7	98*	104	-9	19	10
Cc1cc(NS(=O)(=O)c2ccc(Nc3nc(-c4ccc(O)cc4)cs3)cc2)no1	21	100*	93	8	1	-1
O=C(c1cccc(Cl)c1)N1CCN(c2ncnc3c2cnn3-c2ccccc2)CC1	-14	-24	106	25*	13	26
COC(=O)CSc1ccc2c(N)c(C(=O)OC)sc2c1	8	100*	92	4	-4	-1
COc1cc(C(=O)Oc2cccc(C(=S)N3CCOCC3)c2)cc(OC)c1OC	10	-6	103	-1	7	19
O=CNc1c(Cl)cc2c(c1Cl)Cc1cc([N+](=O)[O-])ccc1-2	x	x	85	x	x	0
COc1ccc(C2NC(=O)N(CCCC(=O)O)C(C)=C2C(=O)OCc2ccccc2)cc1 (configuration not stated)	-14	17	x	x	-1	x
O=C(O)/C=C/C(=O)Nc1cccnc1	x	-5	x	32	x	2
Cc1c(NC(=S)N/N=C/c2cccc(O)c2)c(=O)n(-c2ccccc2)n1C	2	u	100	-12	22	-6
COc1ccc(C(=O)C2CCCN(S(=O)(=O)c3ccc(C(C)=O)cc3)C2)c(C)c1 (configuration not stated)	4	-7	u	16	-4	3
COc1cc(/C=N/NC(=O)C2CCN(CC(O)COCc3ccccc3)CC2)ccc1O (configuration not stated)	-15	99*	99	14	-18	17
COC(=O)c1ccc(COC(=O)CNC(=O)c2ccc(C)s2)cc1	x	-9	105	x	7	4
C1=C(c2ccccc2)CCN(c2nc3ccccc3n3cnnc23)C1	-12	95*	101	41*	13	26
Cc1cc(NS(=O)(=O)c2ccccc2)ccc1NS(=O)(=O)c1ccccc1	x	x	110	x	x	4
